According to ChEMBL document CHEMBL3124872, “Discovery and early development of TMC647055, a non-nucleoside inhibitor of the hepatitis C virus NS5B polymerase” (J Med Chem, 2014):
Activity calls are given as the source filed them. No cut-off for these calls is given here.

Columns and labels:
Homo sapiens [1] = test: Toxicity in human assessed as effect on food consumption at 300 to 1250 mg, po bid for 5 days followed by morning dose on day 6; type: organism-based; conditions: in vivo, 120 h
In short: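 Healthy volunteers given oral b.i.d. doses of 300, 1000 or 1250 mg for 5 days plus a morning dose on day 6, in hydroxypropyl-β-cyclodextrin vehicle; adverse events, laboratory parameters, vital signs, food consumption, appetite, ECG and plasma 4-β-hydroxycholesterol (CYP3A4 induction marker) monitored.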

Homo sapiens [2] = test: Toxicity in human assessed as grade-3 adverse events at 300 to 1250 mg, po bid for 5 days followed by morning dose on day 6; type: organism-based; conditions: in vivo, 120 h
In short: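 Oral b.i.d. dosing for 5 days plus a single morning dose on day 6, in a hydroxypropyl-β-cyclodextrin vehicle. Healthy volunteers received 300, 1000 or 1250 mg; HCV genotype 1-infected patients received 500 or 1000 mg. Monitoring covered adverse events graded by severity, laboratory parameters, vital signs, food consumption, appetite and ECG.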

Hepatitis C virus [3] = test: Antiviral activity against Hepatitis C virus harboring NS5B M423T mutant infected in human HuH7 by luciferase reporter gene assay; type: functional, organism-based; conditions: Hepacivirus hominis; Huh-7
Hepatitis C virus [4] = test: Antiviral activity against Hepatitis C virus genotype 1b harboring NS5B NNI-1 site V494A mutant infected in human HuH7 by luciferase reporter gene assay relative to wild-type HCV genotype 1b; type: functional, Hepacivirus hominis, Huh-7
[5] = Cytotoxicity against human HepG2 cells after 3 days by resazurin-based fluorescence analysis; type: cell-based

COc1ccc2c(c1)C=C1Cn3c-2c(C2CCCCC2)c2ccc(cc23)C(=O)NS(=O)(=O)N(C)CCOCCN(C)C1=O [TMC-647055]
Activity (Homo sapiens [1]): Non-toxic | Activity (Homo sapiens [2]): Non-toxic | Activity (Hepatitis C virus [3]): Active | fold change (FC) (Hepatitis C virus [4]): 3 | CC50 at 72 h [5]: > 50 µM
